ChEMBL document CHEMBL5705904 (N Engl J Med, 2016)

Tests used:
[1] = AUC(0 to infinity) in human at 175 mg, po administered for 8 days by LC-MS/MS analysis; assay type: ADME, organism-based; conditions: in vivo, time 8 day
How it was run: (§1)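 Steady-state plasma sampling on cycle 1 day 8 in patients, predose and 0.25, 0.5, 0.75, 1, 2, 4 and 6 h post-dose, into lithium heparin. Plasma was stored at -80°C. Drug was quantified by validated LC-MS/MS against a stable labeled internal standard, using only values at or above LLOQ and nominal sampling times.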

[2] = Apparent oral clearance in human at 400 mg, po administered for 8 days by LC-MS/MS analysis; assay type: ADME, organism-based; conditions: in vivo, time 8 day; how it was run: as §1
[3] = biological target: Tyrosine-protein kinase Fgr (Homo sapiens, UniProt P09769); experiment: Inhibition of recombinant FGR (unknown origin) preincubated for 1 hr in presence of ATP by Z-Lyte assay
Chain of Tyrosine-protein kinase Fgr (P09769 whole entry): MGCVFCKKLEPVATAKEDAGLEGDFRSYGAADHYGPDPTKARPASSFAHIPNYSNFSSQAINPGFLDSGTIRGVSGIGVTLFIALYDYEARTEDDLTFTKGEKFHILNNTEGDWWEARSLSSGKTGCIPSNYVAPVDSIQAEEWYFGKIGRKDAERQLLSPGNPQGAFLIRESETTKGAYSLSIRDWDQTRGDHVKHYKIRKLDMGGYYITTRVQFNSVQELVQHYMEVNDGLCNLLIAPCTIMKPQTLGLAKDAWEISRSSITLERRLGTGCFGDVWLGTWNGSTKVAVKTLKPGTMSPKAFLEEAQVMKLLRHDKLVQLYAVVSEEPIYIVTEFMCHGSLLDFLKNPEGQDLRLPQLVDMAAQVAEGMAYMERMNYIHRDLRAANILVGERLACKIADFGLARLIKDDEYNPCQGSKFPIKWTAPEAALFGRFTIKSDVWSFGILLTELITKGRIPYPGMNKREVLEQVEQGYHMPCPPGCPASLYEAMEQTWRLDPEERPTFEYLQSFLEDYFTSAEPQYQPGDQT
How it was run: (§2)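 Recombinant kinase activity was measured by Z'-LYTE with ATP at each enzyme's Km. Inhibitor came from a 10 mM DMSO stock and was tested at 10 concentrations. Compound was preincubated with kinase for 1 h before ATP addition started the reaction, for about 2 h total compound-kinase exposure. IC50 is from 2–3 independent experiments.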

[4] = AUC(0 to 6 hrs) in human at 100 mg, po BID administered for 8 days by LC-MS/MS analysis; assay type: ADME, organism-based; conditions: in vivo, time 8 day; how it was run: as §1
[5] = Half life in human at 250 mg, po administered for 8 days by LC-MS/MS analysis; assay type: ADME, organism-based; conditions: in vivo, time 8 day; how it was run: as §1
[6] = AUC(0 to 12 hrs) in human at 175 mg, po administered for 8 days by LC-MS/MS analysis; assay type: ADME, organism-based; conditions: in vivo, time 8 day; how it was run: as §1
[7] = AUC(0 to 24 hrs) in human at 250 mg, po administered for 8 days by LC-MS/MS analysis; assay type: ADME, organism-based; conditions: in vivo, time 8 day; how it was run: as §1
[8] = Tmax in human at 400 mg, po administered for 8 days by LC-MS/MS analysis; assay type: ADME, organism-based; conditions: in vivo, time 8 day
How it was run: (§3)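 Patient plasma sampled on cycle 1 day 8 at predose and 0.25, 0.5, 0.75, 1, 2, 4 and 6 h post-dose, in lithium heparin. […] Tmax read directly from each individual's data; summarized descriptively.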

[9] = biological target: Tyrosine-protein kinase Blk (Homo sapiens, UniProt P51451); experiment: Inhibition of recombinant BLK (unknown origin) preincubated for 1 hr in presence of ATP by Z-Lyte assay; how it was run: as §2
Chain of Tyrosine-protein kinase Blk (P51451 whole entry): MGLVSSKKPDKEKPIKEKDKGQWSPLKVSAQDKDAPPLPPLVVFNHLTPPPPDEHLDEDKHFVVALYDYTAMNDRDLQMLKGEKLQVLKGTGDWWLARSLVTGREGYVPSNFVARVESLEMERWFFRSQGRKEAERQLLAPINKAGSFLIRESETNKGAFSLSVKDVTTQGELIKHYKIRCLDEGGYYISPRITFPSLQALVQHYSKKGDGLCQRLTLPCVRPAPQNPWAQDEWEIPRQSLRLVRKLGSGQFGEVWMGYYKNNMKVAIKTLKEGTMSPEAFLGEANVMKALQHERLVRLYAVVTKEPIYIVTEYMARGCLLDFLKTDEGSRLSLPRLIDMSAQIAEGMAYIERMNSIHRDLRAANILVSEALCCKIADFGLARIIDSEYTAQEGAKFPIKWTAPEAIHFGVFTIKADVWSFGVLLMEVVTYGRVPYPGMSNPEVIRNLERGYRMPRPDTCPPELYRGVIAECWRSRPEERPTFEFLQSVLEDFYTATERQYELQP

[10] = AUC(0 to 12 hrs) in human at 400 mg, po administered for 8 days by LC-MS/MS analysis; assay type: ADME, organism-based; conditions: in vivo, time 8 day; how it was run: as §1
[11] = Cmax in human at 100 mg, po BID administered for 8 days by LC-MS/MS analysis; assay type: ADME, organism-based; conditions: in vivo, time 8 day; how it was run: as §1
[12] = Apparent oral clearance in human at 100 mg, po BID administered for 8 days by LC-MS/MS analysis; assay type: ADME, organism-based; conditions: in vivo, time 8 day; how it was run: as §1
[13] = Tmax in human at 100 mg, po administered for 8 days by LC-MS/MS analysis; assay type: ADME, organism-based; conditions: in vivo, time 8 day; how it was run: as §3
[14] = Half life in human at 100 mg, po administered for 8 days by LC-MS/MS analysis; assay type: ADME, organism-based; conditions: in vivo, time 8 day; how it was run: as §1
[15] = Apparent oral clearance in human at 250 mg, po administered for 8 days by LC-MS/MS analysis; assay type: ADME, organism-based; conditions: in vivo, time 8 day; how it was run: as §1
[16] = AUC(0 to infinity) in human at 400 mg, po administered for 8 days by LC-MS/MS analysis; assay type: ADME, organism-based; conditions: in vivo, time 8 day; how it was run: as §1
[17] = Cmax in human at 175 mg, po administered for 8 days by LC-MS/MS analysis; assay type: ADME, organism-based; conditions: in vivo, time 8 day; how it was run: as §1
[18] = Terminal elimination half life in human at 400 mg, po administered for 8 days by LC-MS/MS analysis; assay type: ADME, organism-based; conditions: in vivo, time 8 day, read-out: LambdaZ (converted)
[19] = AUC(0 to 6 hrs) in human at 250 mg, po administered for 8 days by LC-MS/MS analysis; assay type: ADME, organism-based; conditions: in vivo, time 8 day; how it was run: as §1
[20] = AUC(0 to infinity) in human at 250 mg, po administered for 8 days by LC-MS/MS analysis; assay type: ADME, organism-based; conditions: in vivo, time 8 day; how it was run: as §1
[21] = AUC(0 to infinity) in human at 100 mg, po BID administered for 8 days by LC-MS/MS analysis; assay type: ADME, organism-based; conditions: in vivo, time 8 day; how it was run: as §1
[22] = Tmax in human at 100 mg, po BID administered for 8 days by LC-MS/MS analysis; assay type: ADME, organism-based; conditions: in vivo, time 8 day; how it was run: as §3
[23] = AUC(0 to 24 hrs) in human at 400 mg, po administered for 8 days by LC-MS/MS analysis; assay type: ADME, organism-based; conditions: in vivo, time 8 day; how it was run: as §1
[24] = AUC(0 to 12 hrs) in human at 100 mg, po BID administered for 8 days by LC-MS/MS analysis; assay type: ADME, organism-based; conditions: in vivo, time 8 day; how it was run: as §1
[25] = Terminal elimination half life in human at 100 mg, po administered for 8 days by LC-MS/MS analysis; assay type: ADME, organism-based; conditions: in vivo, time 8 day, read-out: LambdaZ (converted)
[26] = Tmax in human at 175 mg, po administered for 8 days by LC-MS/MS analysis; assay type: ADME, organism-based; conditions: in vivo, time 8 day; how it was run: as §3
[27] = Apparent volume of distribution during terminal phase in human at 175 mg, po administered for 8 days by LC-MS/MS analysis; assay type: ADME, organism-based; conditions: in vivo, time 8 day, read-out: Vz/F; how it was run: as §1
[28] = biological target: Tyrosine-protein kinase Fyn (Homo sapiens, UniProt P06241); experiment: Inhibition of recombinant FYN (unknown origin) preincubated for 1 hr […] by Z-Lyte assay; how it was run: as §2
Chain of Tyrosine-protein kinase Fyn (P06241 whole entry): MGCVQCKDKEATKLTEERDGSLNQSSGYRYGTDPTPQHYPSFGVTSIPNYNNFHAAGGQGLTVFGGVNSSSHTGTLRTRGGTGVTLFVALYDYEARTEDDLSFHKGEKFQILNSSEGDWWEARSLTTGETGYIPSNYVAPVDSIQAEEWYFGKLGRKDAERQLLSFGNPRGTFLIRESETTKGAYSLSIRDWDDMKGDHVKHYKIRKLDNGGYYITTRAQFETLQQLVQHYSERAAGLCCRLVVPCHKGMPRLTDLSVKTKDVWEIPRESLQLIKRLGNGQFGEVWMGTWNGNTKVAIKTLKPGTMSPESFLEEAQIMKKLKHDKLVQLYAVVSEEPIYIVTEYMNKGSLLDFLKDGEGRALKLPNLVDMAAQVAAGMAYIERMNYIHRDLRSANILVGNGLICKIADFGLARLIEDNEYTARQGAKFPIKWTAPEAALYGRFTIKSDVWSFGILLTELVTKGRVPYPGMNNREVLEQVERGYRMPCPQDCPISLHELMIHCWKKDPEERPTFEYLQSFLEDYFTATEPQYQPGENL

[29] = Apparent volume of distribution during terminal phase in human at 400 mg, po administered for 8 days by LC-MS/MS analysis; assay type: ADME, organism-based; conditions: in vivo, time 8 day, read-out: Vz/F; how it was run: as §1
[30] = Drug accumulation in human at 100 to 400 mg, po administered for 6 hrs by LC-MS/MS analysis; assay type: ADME, organism-based; conditions: in vivo, dose 100-400 mg
[31] = AUC(0 to 24 hrs) in human at 175 mg, po administered for 8 days by LC-MS/MS analysis; assay type: ADME, organism-based; conditions: in vivo, time 8 day; how it was run: as §1

Which AUC(0-inf) [1] does the source give for CC#CC(=O)N1CCC[C@H]1c1nc(-c2ccc(C(=O)Nc3ccccn3)cc2)c2c(N)nccn12 [ACALABRUTINIB] here?
The AUC(0-inf) was 1.16 µg·h/mL.

And the CL/F [2]?
Its CL/F is 5200 mL/min.

What about the IC50 [3] of the same molecule?
The IC50 was > 1 µM.

And the AUC at 192 h [4]?
The AUC at 192 h was 0.826 µg·h/mL.

And the half-life [5]?
The half-life was 56.5 min.

And the AUC at 192 h [6]?
Its AUC at 192 h is 1.16 µg·h/mL.

And the AUC at 192 h [7]?
The AUC at 192 h was 2.31 µg·h/mL.

What about the Tmax [8] of the same molecule?
Its Tmax is 55.2 min.

And the IC50 [9]?
The IC50 was > 1 µM.

And the AUC at 192 h [10]?
Its AUC at 192 h is 1.85 µg·h/mL.

What about the Cmax [11] of the same molecule?
The Cmax was 0.827 µg/mL.

What about the CL/F [12] of the same molecule?
The CL/F was 2750 mL/min.

What about the Tmax [13] of the same molecule?
Its Tmax is 48.6 min.

And the half-life [14]?
The half-life was 69.6 min.

And the CL/F [15]?
The CL/F was 2170 mL/min.

What about the AUC(0-inf) [16] of the same molecule?
Its AUC(0-inf) is 1.87 µg·h/mL.

And the Cmax [17]?
The Cmax was 0.805 µg/mL.

And the k el at 192 h [18]?
The k el at 192 h was 0.000161 s⁻¹.

And the AUC at 192 h [19]?
Its AUC at 192 h is 1.99 µg·h/mL.

What about the AUC(0-inf) [20] of the same molecule?
The AUC(0-inf) was 2.31 µg·h/mL.

What about the AUC(0-inf) [21] of the same molecule?
The AUC(0-inf) was 0.927 µg·h/mL.

And the Tmax [22]?
Its Tmax is 60 min.

And the AUC at 192 h [23]?
Its AUC at 192 h is 1.87 µg·h/mL.

And the AUC at 192 h [24]?
Its AUC at 192 h is 0.926 µg·h/mL.

And the k el at 192 h [25]?
The k el at 192 h was 0.00017 s⁻¹.

What about the Tmax [26] of the same molecule?
The Tmax was 38.4 min.

And the Vd/F [27]?
Its Vd/F is 317 L.

And the IC50 [28]?
The IC50 was > 1 µM.

What about the Vd/F [29] of the same molecule?
The Vd/F was 677 L.

And the Drug uptake [30]?
Its Drug uptake is “Not Active”.

What about the AUC at 192 h [31] of the same molecule?
The AUC at 192 h was 1.16 µg·h/mL.
